According to ChEMBL document CHEMBL1125789, “Synthesis and selective class III antiarrhythmic activity of novel N-heteroaralkyl-substituted 1-(aryloxy)-2-propanolamine and related propylamine derivatives” (J Med Chem, 1991):

Key:
[1] = organism: Canis familiaris; experiment: Repolarization to reach -60mV, in canine Purkinje Fibers at a concentration of 0.3 uM at 300 ms (simulating tachycardia); format: functional, Canis lupus familiaris, Purkinje fiber
Outline: (§1)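 Isolated canine Purkinje fiber bundles were driven by square-wave pulses 2.0 ms long at 2× threshold and equilibrated ≥1 h to steady state. Each concentration was superfused 45–60 min before recording, and action potentials were sampled at 4–6 sites per fiber in control and after drug, giving Vmax and APD to −60 mV.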

[2] = organism: Canis familiaris; experiment: Repolarization to reach -60mV, in canine Purkinje Fibers at a concentration of 1.0 uM at 300 ms (simulating tachycardia); format: functional, Canis lupus familiaris, Purkinje fiber; outline: as §1
[3] = organism: Canis familiaris; experiment: Repolarization to reach -60mV, in canine Purkinje Fibers at a concentration of 3.0 uM at 300 ms (simulating tachycardia); format: functional, Canis lupus familiaris, Purkinje fiber; outline: as §1
[4] = organism: Canis familiaris; experiment: repolarization to reach -60mV, in canine Purkinje Fibers at a concentration of 0.3 uM at 1000 ms (simulating normal heart rate); format: functional, Canis lupus familiaris, Purkinje fiber
Outline: (§2)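 Purkinje fiber bundles were stimulated with square-wave current pulses of 2.0 ms at twice threshold and equilibrated for at least 1 h, or until action potential parameters were steady. Each concentration was superfused for 45-60 min to reach steady state. Action potentials were recorded at four to six sites per fiber, under control and after drug.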

[5] = organism: Canis familiaris; experiment: repolarization to reach -60mV, in canine Purkinje Fibers at a concentration of 1.0 uM at 1000 ms (simulating normal heart rate); format: functional, Canis lupus familiaris, Purkinje fiber; outline: as §2
[6] = organism: Canis familiaris; experiment: repolarization to reach -60mV, in canine Purkinje Fibers at a concentration of 3.0 uM at 1000 ms (simulating normal heart rate); format: functional, Canis lupus familiaris, Purkinje fiber; outline: as §2
[7] = system: Canis familiaris; experiment: Atrial effective refractory period by the compound in open chest anesthetized dog, after iv administration at a dose of 5.0 mg/kg.; format: functional, Canis lupus familiaris, Cardiac atrium; set-up: unit not given here
Outline: (§3)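 Open-chest mongrel dogs under sodium pentobarbital anesthesia (30 mg/kg iv plus 5 mg/kg per h), paced at basic cycle length 300 ms. Atrial effective refractory period was determined by electrical stimulation before and after iv or intraduodenal compound and reported as change from control.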

[8] = system: Canis familiaris; experiment: Atrial effective refractory period by the compound in open chest anesthetized dog, after id administration at a dose of 10 mg/kg.; format: functional, Canis lupus familiaris, Cardiac atrium; details: route intraduodenal; outline: as §3
[9] = system: Canis familiaris; experiment: Heart beat by the compound in open chest anesthetized dog, after id administration at a dose of 10 mg/kg.; format: functional, Canis lupus familiaris; details: route intraduodenal
Outline: (§4)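 Hemodynamics (heart rate, mean arterial pressure) recorded in pentobarbital-anesthetized (30 mg/kg iv, 5 mg/kg per h maintenance) open-chest mongrel dogs during the refractoriness study at BCL 300 ms. Readings were taken before and after iv or intraduodenal compound and expressed as change from control.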

[10] = system: Canis familiaris; experiment: Heart beat by the compound in open chest anesthetized dog, after iv administration at a dose of 5.0 mg/kg.; format: functional, Canis lupus familiaris; set-up: unit not given here; outline: as §4
[11] = system: Canis familiaris; experiment: Atrial conduction time by the compound in open chest anesthetized dog, after id administration at a dose of 10 mg/kg.; format: functional, Canis lupus familiaris, Cardiac atrium; details: route intraduodenal
Outline: (§5)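 Mongrel dogs anesthetized with sodium pentobarbital (30 mg/kg iv, then 5 mg/kg per h), chest opened, paced at BCL 300 ms. Atrial conduction time was taken as the interval between electrograms recorded at the proximal and distal sites of the atrial recording electrode array, before and after iv or intraduodenal dosing. Values are changes from control.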

[12] = system: Canis familiaris; experiment: Atrial conduction time by the compound in open chest anesthetized dog, after iv administration at a dose of 5.0 mg/kg.; format: functional, Canis lupus familiaris, Cardiac atrium; set-up: unit not given here; outline: as §5
[13] = system: Canis familiaris; experiment: Mean arterial pressure by the compound in open chest anesthetized dog, after id administration at a dose of 10 mg/kg.; format: functional, Canis lupus familiaris, Artery; details: route intraduodenal; outline: as §4
[14] = system: Canis familiaris; experiment: Mean arterial pressure by the compound in open chest anesthetized dog, after iv administration at a dose of 5.0 mg/kg.; format: functional, Canis lupus familiaris, Artery; set-up: unit not given here; outline: as §4
[15] = organism: Canis familiaris; experiment: Maximum rate of rise of the upstroke of transmembrane potential, in canine Purkinje Fibers at a concentration of 0.3 uM at 1000 ms (simulating normal heart rate); format: functional; set-up: unit not given here; details: Canis lupus familiaris, Purkinje fiber; outline: as §1
[16] = organism: Canis familiaris; experiment: Maximum rate of rise of the upstroke of transmembrane potential, in canine Purkinje Fibers at a concentration of 0.3 uM at 300 ms (simulating tachycardia); format: functional; set-up: unit not given here; details: Canis lupus familiaris, Purkinje fiber; outline: as §1
[17] = organism: Canis familiaris; experiment: Maximum rate of rise of the upstroke of transmembrane potential, in canine Purkinje Fibers at a concentration of 1.0 uM at 1000 ms (simulating normal heart rate); format: functional; set-up: unit not given here; details: Canis lupus familiaris, Purkinje fiber; outline: as §1
[18] = organism: Canis familiaris; experiment: Maximum rate of rise of the upstroke of transmembrane potential, in canine Purkinje Fibers at a concentration of 1.0 uM at 300 ms (simulating tachycardia); format: functional; set-up: unit not given here; details: Canis lupus familiaris, Purkinje fiber; outline: as §1
[19] = organism: Canis familiaris; experiment: Maximum rate of rise of the upstroke of transmembrane potential, in canine Purkinje Fibers at a concentration of 3.0 uM at 1000 ms (simulating normal heart rate); format: functional; set-up: unit not given here; details: Canis lupus familiaris, Purkinje fiber; outline: as §1
[20] = organism: Canis familiaris; experiment: Maximum rate of rise of the upstroke of transmembrane potential, in canine Purkinje Fibers at a concentration of 3.0 uM at 300 ms (simulating tachycardia); format: functional; set-up: unit not given here; details: Canis lupus familiaris, Purkinje fiber; outline: as §1
[21] = system: Canis familiaris; experiment: Ventricular effective refractory period by the compound in open chest anesthetized dog, after id administration at a dose of 10 mg/kg.; format: functional, Canis lupus familiaris, Heart; details: route intraduodenal
[22] = system: Canis familiaris; experiment: Ventricular effective refractory period by the compound in open chest anesthetized dog, after iv administration at a dose of 5.0 mg/kg.; format: functional, Canis lupus familiaris, Heart; set-up: unit not given here
[23] = system: Canis familiaris; experiment: Ventricular conduction time by the compound in open chest anesthetized dog, after iv administration at a dose of 5.0 mg/kg.; format: functional, Canis lupus familiaris, Heart; set-up: unit not given here
Outline: (§6)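 Mongrel dogs were anesthetized with sodium pentobarbital (30 mg/kg iv, then 5 mg/kg per h), the chest opened, and the heart paced at BCL 300 ms. Compound was given iv or intraduodenally. Ventricular conduction time was taken as the interval between electrograms at the proximal and distal sites of the recording electrode array. 2-5 dogs per dose.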

[24] = system: Canis familiaris; experiment: Ventricular conduction time by the compound in open chest anesthetized dog, after id administration at a dose of 10 mg/kg.; format: functional, Canis lupus familiaris, Heart; details: route intraduodenal; outline: as §6
[25] = organism: Canis familiaris; experiment: Repolarization to reach -60mV, in canine Purkinje Fibers at a concentration of 30 uM at 300 ms (simulating tachycardia); format: functional, Canis lupus familiaris, Purkinje fiber; outline: as §2
[26] = organism: Canis familiaris; experiment: repolarization to reach -60mV, in canine Purkinje Fibers at a concentration of 30 uM at 1000 ms (simulating normal heart rate); format: functional, Canis lupus familiaris, Purkinje fiber; outline: as §2
[27] = organism: Canis familiaris; experiment: Repolarization to reach -60mV, in canine Purkinje Fibers at a concentration of 300 uM at 300 ms (simulating tachycardia); format: functional, Canis lupus familiaris, Purkinje fiber; outline: as §2
[28] = organism: Canis familiaris; experiment: repolarization to reach -60mV, in canine Purkinje Fibers at a concentration of 300 uM at 1000 ms (simulating normal heart rate); format: functional, Canis lupus familiaris, Purkinje fiber; outline: as §2
[29] = system: Canis familiaris; experiment: Atrial effective refractory period by the compound in open chest anesthetized dog, after iv administration at a dose of 2.5 mg/kg.; format: functional, Canis lupus familiaris, Cardiac atrium; outline: as §3
[30] = system: Canis familiaris; experiment: Atrial effective refractory period by the compound in open chest anesthetized dog, after iv administration at a dose of 10.0 mg/kg.; format: functional, Canis lupus familiaris, Cardiac atrium; outline: as §3
[31] = system: Canis familiaris; experiment: Heart beat by the compound in open chest anesthetized dog, after iv administration at a dose of 10.0 mg/kg.; format: functional, Canis lupus familiaris; outline: as §4
[32] = system: Canis familiaris; experiment: Heart beat by the compound in open chest anesthetized dog, after iv administration at a dose of 2.5 mg/kg.; format: functional, Canis lupus familiaris; outline: as §4
[33] = system: Canis familiaris; experiment: Atrial conduction time by the compound in open chest anesthetized dog, after iv administration at a dose of 10.0 mg/kg.; format: functional, Canis lupus familiaris, Cardiac atrium; outline: as §5
[34] = system: Canis familiaris; experiment: Atrial conduction time by the compound in open chest anesthetized dog, after iv administration at a dose of 2.5 mg/kg.; format: functional, Canis lupus familiaris, Cardiac atrium; outline: as §5
[35] = system: Canis familiaris; experiment: Mean arterial pressure by the compound in open chest anesthetized dog, after iv administration at a dose of 2.5 mg/kg.; format: functional, Canis lupus familiaris, Artery; outline: as §4
[36] = organism: Canis familiaris; experiment: Maximum rate of rise of the upstroke of transmembrane potential, in canine Purkinje Fibers at a concentration of 300 uM at 1000 ms (simulating normal heart rate); format: functional; details: Canis lupus familiaris, Purkinje fiber; outline: as §1
[37] = organism: Canis familiaris; experiment: Maximum rate of rise of the upstroke of transmembrane potential, in canine Purkinje Fibers at a concentration of 300 uM at 300 ms (simulating tachycardia); format: functional; details: Canis lupus familiaris, Purkinje fiber; outline: as §1
[38] = organism: Canis familiaris; experiment: Maximum rate of rise of the upstroke of transmembrane potential, in canine Purkinje Fibers at a concentration of 30 uM at 1000 ms (simulating normal heart rate); format: functional; details: Canis lupus familiaris, Purkinje fiber; outline: as §1
[39] = system: Canis familiaris; experiment: Ventricular effective refractory period by the compound in open chest anesthetized dog, after iv administration at a dose of 10.0 mg/kg.; format: functional, Canis lupus familiaris, Heart
[40] = system: Canis familiaris; experiment: Ventricular effective refractory period by the compound in open chest anesthetized dog, after iv administration at a dose of 2.5 mg/kg.; format: functional, Canis lupus familiaris, Heart
[41] = system: Canis familiaris; experiment: Ventricular conduction time by the compound in open chest anesthetized dog, after iv administration at a dose of 2.5 mg/kg.; format: functional, Canis lupus familiaris, Heart; outline: as §6
[42] = system: Canis familiaris; experiment: Ventricular conduction time by the compound in open chest anesthetized dog, after iv administration at a dose of 10.0 mg/kg.; format: functional, Canis lupus familiaris, Heart; outline: as §6
[43] = organism: Canis familiaris; experiment: Maximum rate of rise of the upstroke of transmembrane potential, in canine Purkinje Fibers at a concentration of 30 uM at 300 ms (simulating tachycardia); format: functional; details: Canis lupus familiaris, Purkinje fiber; outline: as §1
[44] = system: Canis familiaris; experiment: Mean arterial pressure by the compound in open chest anesthetized dog, after iv administration at a dose of 10.0 mg/kg.; format: functional, Canis lupus familiaris, Artery; outline: as §4

CN(Cc1ccc2ccccc2n1)CC(O)COc1ccc(NS(C)(=O)=O)cc1 (stereo not given)
APD [1]: 8%
APD [2]: 19%
APD [3]: 27%
APD [4]: 19%
APD [5]: 43%
APD [6]: 62%
AERP [7]: 45
AERP [8]: 31
HR [9]: -15
HR [10]: -18
ACT [11]: -4
ACT [12]: -9
MBP [13]: -5
MBP [14]: -9
Vmax [15]: -2
Vmax [16]: 5
Vmax [17]: 6
Vmax [18]: 15
Vmax [19]: -7
Vmax [20]: -9
VERP [21]: 20
VERP [22]: 21
VCT [23]: -2
VCT [24]: 1

CC(C)NCC(O)c1ccc(NS(C)(=O)=O)cc1 (racemic) [SOTALOL]
APD [25]: 18%
APD [26]: 56%
APD [27]: 36%
APD [28]: 86%
AERP [29]: 42
AERP [7]: 57
AERP [30]: 68
HR [31]: -39
HR [32]: -27
HR [10]: -28
ACT [33]: -4
ACT [34]: -5
ACT [12]: -7
MBP [35]: -16
MBP [14]: -17
Vmax [36]: -10
Vmax [37]: -20
Vmax [38]: 2
VERP [39]: 30
VERP [40]: 19
VERP [22]: 25
VCT [41]: -1
VCT [23]: -1
VCT [42]: -4
Vmax [43]: -12
MBP [44]: -29
